Source: ChEMBL document CHEMBL4622973, “Discovery of Potent Small-Molecule SIRT6 Activators: Structure-Activity Relationship and Anti-Pancreatic Ductal Adenocarcinoma Activity” (J Med Chem, 2020)
Calls of active or inactive are those of the source. The rule behind the calls is not given here.

Tests used:
Bel-7402 = assay: Antiproliferative activity against human Bel7402 cells assessed as reduction in cell viability incubated for 72 hrs by MTT assay; format: functional, cell-based
Histone deacetylase 4 = Histone deacetylase 4 (Homo sapiens, UniProt P56524); assay: Inhibition of HDAC4 (unknown origin) by FDL assay
Procedure, shortened: (§1)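 Selectivity testing by FDL assay at concentrations up to 200 µM. SIRT1-2 assays run by an outside contract provider. Values reported as IC50.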

[1] = target: T1, NAD-dependent protein deacylase sirtuin-6 (Homo sapiens, UniProt Q8N6T7); assay: Activation of N-terminal his-tagged human SIRT6 expressed in Escherichia coli M15 [pREP4] assessed as increase in peptide demyristoylation incubated for 120 mins using Ac-EALPKK(Myr)-AMC substrate by FDL assay relative to control
Procedure, shortened: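 Demyristoylation: 1 µM recombinant SIRT6 preincubated with compound for 20 min at 37 °C in 50 mM Tris-HCl pH 8.0, BSA 1 mg/mL, 1 mM DTT, with 10 µM Ac-EALPKK(Myr)-AMC. Fluorescence read. Mean ± s.d., triplicate wells, three independent experiments.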

[2] = target: Protein deacetylase HDAC6 (Homo sapiens, UniProt Q9UBN7); assay: Inhibition of HDAC6 (unknown origin) by FDL assay; procedure, shortened: as §1
[3] = target: T1, NAD-dependent protein deacylase sirtuin-6; assay: […] in human PANC1 cells assessed as reduction in IGF2BP3 expression levels at 25 uM incubated for 72 hrs by Western blot analysis; format: cell-based; details: PANC-1
Procedure, shortened: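 Cells incubated 72 h with various compound concentrations; whole-cell RIPA lysates with protease inhibitors, BCA-normalised, separated on 12% SDS-PAGE, transferred to PVDF, blocked in 5% milk or BSA. Probed 10 h at 4 °C with antibodies to SIRT6, acetyl-H3K9/K18/K56, total H3, Lin28b, Myc, IGF2BP3, β-actin; HRP secondary, chemiluminescent detection.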

PANC-1 [4] = assay: Antiproliferative activity against human PANC1 cells assessed as reduction in cell viability incubated for 72 hrs by MTT assay; format: functional, cell-based
Procedure, shortened: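 PDAC cells grown in DMEM or RPMI1640 with 10% FBS and penicillin/streptomycin at 37 °C, 5% CO2. Plated in triplicate, then treated with a concentration series for 72 h. Viability read by MTT. IC50 calculated from dose-response curves.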

[5] = target: NAD-dependent protein deacylase sirtuin-5, mitochondrial (Homo sapiens, UniProt Q9NXA8); assay: Inhibition of SIRT5 (unknown origin) by FDL assay
Procedure, shortened: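 SIRT3 and SIRT5 tested by an outsourced FDL fluorogenic deacetylase assay, each from a different contract provider. The IC50 was determined for each enzyme, with concentrations going up to 200 μM.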

[6] = target: NAD-dependent protein deacetylase sirtuin-2 (Homo sapiens, UniProt Q8IXJ6); assay: Inhibition of SIRT2 (unknown origin) by FDL assay; procedure, shortened: as §1
Histone deacetylase 8 = Histone deacetylase 8 (Homo sapiens, UniProt Q9BY41); assay: Inhibition of HDAC8 (unknown origin) by FDL assay; procedure, shortened: as §1
NCI-H446 = assay: Antiproliferative activity against human NCI-H446 cells assessed as reduction in cell viability incubated for 72 hrs by MTT assay; format: functional, cell-based
SK-OV-3 = assay: Antiproliferative activity against human SKOV3 cells assessed as reduction in cell viability incubated for 72 hrs by MTT assay; format: functional, cell-based
MIA PaCa-2 = assay: Inhibition of colony formation in human MIAPaCa2 cells incubated for 9 to 18 days by crystal violet staining based assay; format: functional, cell-based
Procedure, shortened: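 Cells are seeded per well at the line-specific density: BXPC-3 750, PANC-1 500, AsPC-1 2200, MIAPaCa-2 500. Compound at several concentrations is added after 24 h. Incubation runs 9–18 days (BXPC-3 18 days, PANC-1 14 days). Cells are then fixed with 4% paraformaldehyde and stained with crystal violet, and colonies of more than 50 cells are counted.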

Histone deacetylase 11 = Histone deacetylase 11 (Homo sapiens, UniProt Q96DB2); assay: Inhibition of HDAC11 (unknown origin) by FDL assay; procedure, shortened: as §1
PANC-1 [7] = assay: Inhibition of cell migration of human PANC1 cells at 10 umol/L incubated for 24 hrs by inverted microscopy relative to control; format: functional; details: PANC-1, 24 h
Procedure, shortened: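 PDAC cells are grown to a confluent monolayer at 37 °C in 5% CO2. The monolayer is scratched with a 200 μL pipette tip to make a gap of constant width, then washed with PBS. Cells are exposed to a range of compound concentrations. They are imaged by inverted microscope after 24 h. Migrated cells are counted by hand, and inhibition is expressed relative to untreated wells (100%).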

Histone deacetylase 1 = Histone deacetylase 1 (Homo sapiens, UniProt Q13547); assay: Inhibition of HDAC1 (unknown origin) by FDL assay; procedure, shortened: as §1
Homo sapiens = species on record: Homo sapiens; assay: Selectivity index, ratio of IC50 for SIRT1 (unknown origin) to EC1.5 for N-terminal his-tagged human SIRT6 expressed in Escherichia coli M15 [pREP4]
NCI-H1975 = assay: Antiproliferative activity against human NCI-H1975 cells assessed as reduction in cell viability incubated for 72 hrs by MTT assay; format: functional, cell-based
[8] = target: Polyamine deacetylase HDAC10 (Homo sapiens, UniProt Q969S8); assay: Inhibition of HDAC10 (unknown origin) by FDL assay; procedure, shortened: as §1
[9] = Volume of distribution at steady state in Sprague-Dawley rat at 2 mg/kg, iv after 0.25 to 24 hrs by LC-MS/MS analysis; format: ADME, organism-based; details: in vivo
Procedure, shortened: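 Male Sprague-Dawley rats, 6–8 weeks old, received a single dose of 10 mg/kg p.o. or 2 mg/kg i.v. The vehicle was 5% DMSO, 10% Solutol and 85% saline at pH 7. Blood was taken by cardiac puncture at 0.083–24 h (p.o.) or 0.25–24 h (i.v.), and plasma was measured by LC-MS/MS. Values are mean ± SD, n = 3.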

[10] = target: T1, NAD-dependent protein deacylase sirtuin-6; assay: Binding affinity to N-terminal his-tagged human SIRT6 expressed in Escherichia coli M15 [pREP4] by SPR assay
[11] = Half life in Sprague-Dawley rat at 10 mg/kg, po after 0.083 to 24 hrs by LC-MS/MS analysis; format: ADME, organism-based; details: in vivo
Procedure, shortened: (§2)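 Male Sprague-Dawley rats, 6-8 weeks old. Dosing solution of 10 (PO) or 2 (IV) mg/mL in 5% DMSO, 10% Solutol and 85% saline, pH 7. Blood taken by cardiac puncture at 0.083–24 h (PO) or 0.25–24 h (IV). Plasma levels measured by LC-MS/MS. Values are mean ± SD, n = 3.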

[12] = Clearance in Sprague-Dawley rat at 2 mg/kg, iv after 0.25 to 24 hrs by LC-MS/MS analysis; format: ADME, organism-based; details: in vivo; procedure, shortened: as §2
[13] = target: T1, NAD-dependent protein deacylase sirtuin-6; assay: Binding affinity to N-terminal his-tagged human SIRT6 expressed in Escherichia coli M15 [pREP4] by ITC assay
Procedure, shortened: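 ITC at 25 °C in 20 mM HEPES pH 7.5, 100 mM NaCl, 2 mM DTT. SIRT6 (400 µM) injected into a cell holding activator (80 µM). Kd derived from the binding isotherm.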

T1 sequence (Q8N6T7 whole entry): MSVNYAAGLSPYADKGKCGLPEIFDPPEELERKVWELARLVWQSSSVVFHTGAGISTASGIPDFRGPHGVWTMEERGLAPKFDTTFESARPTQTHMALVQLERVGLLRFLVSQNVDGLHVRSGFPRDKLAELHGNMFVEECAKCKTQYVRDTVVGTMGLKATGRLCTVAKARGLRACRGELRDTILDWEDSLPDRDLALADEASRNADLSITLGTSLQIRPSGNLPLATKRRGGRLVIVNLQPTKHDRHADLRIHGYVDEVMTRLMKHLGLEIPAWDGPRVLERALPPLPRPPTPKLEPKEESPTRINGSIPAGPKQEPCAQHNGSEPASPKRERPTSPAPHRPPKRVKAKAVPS
Chain of Histone deacetylase 11 (Q96DB2 whole entry): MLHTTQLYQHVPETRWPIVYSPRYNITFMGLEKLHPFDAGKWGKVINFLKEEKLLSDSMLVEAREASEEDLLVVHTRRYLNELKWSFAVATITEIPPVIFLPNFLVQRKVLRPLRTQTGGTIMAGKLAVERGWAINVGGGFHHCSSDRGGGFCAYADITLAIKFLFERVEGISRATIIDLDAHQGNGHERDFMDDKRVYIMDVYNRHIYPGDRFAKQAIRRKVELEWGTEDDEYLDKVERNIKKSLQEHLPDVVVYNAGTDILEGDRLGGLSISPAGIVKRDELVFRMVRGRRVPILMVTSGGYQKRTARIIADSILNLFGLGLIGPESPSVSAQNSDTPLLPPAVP
Chain of Protein deacetylase HDAC6 (Q9UBN7 whole entry): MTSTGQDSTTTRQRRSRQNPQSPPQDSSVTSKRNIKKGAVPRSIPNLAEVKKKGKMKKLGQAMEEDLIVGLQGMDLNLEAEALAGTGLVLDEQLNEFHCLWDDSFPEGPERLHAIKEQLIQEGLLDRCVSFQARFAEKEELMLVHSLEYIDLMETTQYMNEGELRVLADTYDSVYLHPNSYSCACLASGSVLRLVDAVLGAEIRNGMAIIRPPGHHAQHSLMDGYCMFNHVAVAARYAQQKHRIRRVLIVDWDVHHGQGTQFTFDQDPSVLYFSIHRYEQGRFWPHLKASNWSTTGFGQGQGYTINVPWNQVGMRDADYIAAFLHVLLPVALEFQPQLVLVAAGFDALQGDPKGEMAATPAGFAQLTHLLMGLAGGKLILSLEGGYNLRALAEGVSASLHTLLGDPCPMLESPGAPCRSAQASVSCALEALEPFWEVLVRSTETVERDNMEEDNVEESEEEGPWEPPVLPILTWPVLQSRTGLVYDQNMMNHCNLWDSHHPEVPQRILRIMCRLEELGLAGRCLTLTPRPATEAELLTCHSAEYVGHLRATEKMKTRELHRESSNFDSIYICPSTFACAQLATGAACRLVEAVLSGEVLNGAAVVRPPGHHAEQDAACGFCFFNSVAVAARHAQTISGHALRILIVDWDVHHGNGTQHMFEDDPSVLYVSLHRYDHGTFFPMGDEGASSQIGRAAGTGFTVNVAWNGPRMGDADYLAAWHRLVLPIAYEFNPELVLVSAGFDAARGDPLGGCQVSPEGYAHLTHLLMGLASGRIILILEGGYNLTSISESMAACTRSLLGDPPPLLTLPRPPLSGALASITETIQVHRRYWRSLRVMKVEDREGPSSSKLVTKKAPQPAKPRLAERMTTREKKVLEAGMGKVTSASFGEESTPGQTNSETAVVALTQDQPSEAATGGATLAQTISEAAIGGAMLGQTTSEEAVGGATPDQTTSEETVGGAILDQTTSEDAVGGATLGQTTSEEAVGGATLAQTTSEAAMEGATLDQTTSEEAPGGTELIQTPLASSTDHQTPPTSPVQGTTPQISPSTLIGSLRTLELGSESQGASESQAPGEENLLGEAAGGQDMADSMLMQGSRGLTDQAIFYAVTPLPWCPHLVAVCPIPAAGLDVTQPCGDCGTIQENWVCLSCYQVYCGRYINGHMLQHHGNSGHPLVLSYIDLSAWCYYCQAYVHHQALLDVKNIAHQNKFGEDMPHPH
Chain of NAD-dependent protein deacetylase sirtuin-2 (Q8IXJ6 whole entry): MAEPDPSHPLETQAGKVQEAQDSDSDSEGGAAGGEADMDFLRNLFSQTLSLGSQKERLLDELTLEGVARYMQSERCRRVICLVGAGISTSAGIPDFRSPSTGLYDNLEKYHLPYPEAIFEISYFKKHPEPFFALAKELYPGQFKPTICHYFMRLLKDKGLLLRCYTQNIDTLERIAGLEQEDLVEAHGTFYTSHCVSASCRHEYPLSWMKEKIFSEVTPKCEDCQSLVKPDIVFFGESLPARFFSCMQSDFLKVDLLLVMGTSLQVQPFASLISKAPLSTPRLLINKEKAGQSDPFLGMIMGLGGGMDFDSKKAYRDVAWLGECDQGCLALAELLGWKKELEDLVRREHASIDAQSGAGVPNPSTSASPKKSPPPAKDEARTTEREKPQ
Chain of Histone deacetylase 8 (Q9BY41 whole entry): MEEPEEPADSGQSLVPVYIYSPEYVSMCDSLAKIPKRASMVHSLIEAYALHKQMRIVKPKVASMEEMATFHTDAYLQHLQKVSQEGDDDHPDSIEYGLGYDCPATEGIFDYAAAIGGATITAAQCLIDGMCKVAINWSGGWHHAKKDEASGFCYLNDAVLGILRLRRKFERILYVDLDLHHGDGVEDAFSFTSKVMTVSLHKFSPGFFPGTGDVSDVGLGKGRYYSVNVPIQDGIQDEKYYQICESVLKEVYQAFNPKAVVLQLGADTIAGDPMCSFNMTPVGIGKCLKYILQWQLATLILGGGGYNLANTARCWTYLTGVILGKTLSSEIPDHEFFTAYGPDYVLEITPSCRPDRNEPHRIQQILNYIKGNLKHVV
Chain of Histone deacetylase 1 (Q13547 whole entry): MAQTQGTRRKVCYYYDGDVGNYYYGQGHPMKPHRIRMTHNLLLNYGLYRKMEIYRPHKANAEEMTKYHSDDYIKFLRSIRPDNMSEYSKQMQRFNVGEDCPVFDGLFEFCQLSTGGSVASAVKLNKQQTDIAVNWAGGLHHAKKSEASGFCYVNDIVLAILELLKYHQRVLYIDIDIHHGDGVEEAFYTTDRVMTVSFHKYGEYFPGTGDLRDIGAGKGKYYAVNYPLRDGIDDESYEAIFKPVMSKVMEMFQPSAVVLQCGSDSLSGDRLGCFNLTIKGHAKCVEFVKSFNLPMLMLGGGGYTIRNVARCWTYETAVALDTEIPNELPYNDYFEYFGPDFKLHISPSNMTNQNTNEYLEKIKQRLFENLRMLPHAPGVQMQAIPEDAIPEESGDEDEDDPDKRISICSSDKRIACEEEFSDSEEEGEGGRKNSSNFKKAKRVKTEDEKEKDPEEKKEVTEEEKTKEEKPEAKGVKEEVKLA
Chain of Polyamine deacetylase HDAC10 (Q969S8 whole entry): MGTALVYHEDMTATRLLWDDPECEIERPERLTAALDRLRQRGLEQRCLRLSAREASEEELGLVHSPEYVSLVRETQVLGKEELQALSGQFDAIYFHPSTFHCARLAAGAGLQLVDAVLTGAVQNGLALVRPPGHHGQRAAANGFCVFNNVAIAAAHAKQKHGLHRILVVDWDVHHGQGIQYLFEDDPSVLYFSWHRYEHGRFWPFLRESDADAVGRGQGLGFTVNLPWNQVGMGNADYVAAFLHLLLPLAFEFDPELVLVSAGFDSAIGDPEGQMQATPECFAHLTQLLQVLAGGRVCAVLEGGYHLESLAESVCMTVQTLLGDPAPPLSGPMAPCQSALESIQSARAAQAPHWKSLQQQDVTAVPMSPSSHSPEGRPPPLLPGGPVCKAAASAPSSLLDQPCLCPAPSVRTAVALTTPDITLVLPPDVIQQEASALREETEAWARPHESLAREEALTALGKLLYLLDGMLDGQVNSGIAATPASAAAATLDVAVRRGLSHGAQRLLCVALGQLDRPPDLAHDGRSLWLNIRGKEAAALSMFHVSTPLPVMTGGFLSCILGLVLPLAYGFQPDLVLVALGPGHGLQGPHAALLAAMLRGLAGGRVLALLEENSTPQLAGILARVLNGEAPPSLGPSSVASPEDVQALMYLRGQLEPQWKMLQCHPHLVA
Chain of Histone deacetylase 4 (P56524 whole entry): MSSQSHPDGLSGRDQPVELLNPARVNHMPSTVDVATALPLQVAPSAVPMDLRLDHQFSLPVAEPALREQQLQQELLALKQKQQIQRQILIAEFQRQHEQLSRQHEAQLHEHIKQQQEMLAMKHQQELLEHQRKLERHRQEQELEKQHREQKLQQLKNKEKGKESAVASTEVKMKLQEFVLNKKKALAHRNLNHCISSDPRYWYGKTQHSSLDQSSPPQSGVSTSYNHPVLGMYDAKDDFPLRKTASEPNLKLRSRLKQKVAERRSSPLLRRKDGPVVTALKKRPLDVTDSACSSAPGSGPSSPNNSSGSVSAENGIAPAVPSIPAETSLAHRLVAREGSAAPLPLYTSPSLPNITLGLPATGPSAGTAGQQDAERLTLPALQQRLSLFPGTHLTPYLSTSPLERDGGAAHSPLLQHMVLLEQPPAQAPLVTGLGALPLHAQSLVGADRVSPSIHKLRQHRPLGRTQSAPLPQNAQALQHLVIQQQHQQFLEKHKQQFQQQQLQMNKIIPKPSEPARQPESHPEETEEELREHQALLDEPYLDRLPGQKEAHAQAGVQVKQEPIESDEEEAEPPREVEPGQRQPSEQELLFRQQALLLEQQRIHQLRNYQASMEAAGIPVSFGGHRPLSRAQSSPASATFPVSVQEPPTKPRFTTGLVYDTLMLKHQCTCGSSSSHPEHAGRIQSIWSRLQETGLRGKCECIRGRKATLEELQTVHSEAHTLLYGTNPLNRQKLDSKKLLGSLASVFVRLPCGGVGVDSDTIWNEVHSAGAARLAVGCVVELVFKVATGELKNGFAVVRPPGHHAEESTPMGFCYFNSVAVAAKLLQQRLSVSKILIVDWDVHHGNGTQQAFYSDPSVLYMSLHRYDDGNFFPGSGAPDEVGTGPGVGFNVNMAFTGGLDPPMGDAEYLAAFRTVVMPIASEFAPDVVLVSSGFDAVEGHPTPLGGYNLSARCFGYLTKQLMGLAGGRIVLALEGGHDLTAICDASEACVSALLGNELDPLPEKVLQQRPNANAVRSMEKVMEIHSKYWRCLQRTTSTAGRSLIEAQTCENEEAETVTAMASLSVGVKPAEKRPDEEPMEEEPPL

In the case of `O=C(NC(c1ccccc1)c1ccccc1)c1cc(-c2cc3ccccc3o2)nc2ccccc12`, the Activity (Bel-7402) is reported as “Active”, the IC50 (Histone deacetylase 4) is reported as > 200 µM and the EC1.5 [1] is reported as 0.58 to 0.72 µM. For the same molecule, the EC50 [1] was 8.91 µM, the IC50 [2] was > 200 µM and the inhibition [3] was “Active”. For the same molecule, the Activity (PANC-1 [4]) was “Dose-dependent effect”, the IC50 (PANC-1 [4]; PANC-1, 72 h) was 4.13 µM and the IC50 [5] was > 200 µM. For the same molecule, the IC50 [6] was > 200 µM, the IC50 (Histone deacetylase 8) was > 200 µM and the Activity (NCI-H446) was “Active”. The Activity (SK-OV-3) was “Active”, the inhibition (MIA PaCa-2) was “Dose-dependent effect” and the IC50 (Histone deacetylase 11) was > 200 µM. The inhibition at 10 µM (PANC-1 [7]) was 87.8%, the IC50 (Histone deacetylase 1) was > 200 µM and the Ratio (Homo sapiens) was 300. The Activity (NCI-H1975) was “Active”, the IC50 [8] was > 200 µM and the Vdss [9] was 1112.8 L/kg. It also gave a Kd [10] of 5.52 µM, a half-life [11] of 7.52 h and a CL [12] of 10 mL/min/kg. The Kd [13] was 8.85 µM.
